OX1R antag-1 = human HCRTR1 antagonism. O43613. CHO/OX1R cells, Fluo-8 calcium fluorescence, orexin A. inhibition, % at 5 µM. hit rate 0.43% among 330,000. AID 434989;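 active = inhibition above its plate's threshold, mean inhibition of all tested compounds on the plate plus 3 SD, cut at about 37% in these data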;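 also: 0% = orexin A challenge wells and 100% = SB-334867-A antagonist wells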
Target sequence (O43613 whole entry, looked up): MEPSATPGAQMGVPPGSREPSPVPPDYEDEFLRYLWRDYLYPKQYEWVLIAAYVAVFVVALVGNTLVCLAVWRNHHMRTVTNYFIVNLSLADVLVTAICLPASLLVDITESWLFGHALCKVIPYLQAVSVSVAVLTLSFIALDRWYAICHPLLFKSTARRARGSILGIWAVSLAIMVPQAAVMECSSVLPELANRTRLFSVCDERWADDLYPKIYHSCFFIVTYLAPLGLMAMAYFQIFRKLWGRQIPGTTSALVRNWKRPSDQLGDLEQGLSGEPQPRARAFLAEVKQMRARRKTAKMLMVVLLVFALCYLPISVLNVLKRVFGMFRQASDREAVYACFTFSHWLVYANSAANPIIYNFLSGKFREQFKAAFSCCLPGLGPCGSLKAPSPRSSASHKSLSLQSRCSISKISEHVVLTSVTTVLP
CHO-K1 Ca ag = nonselective activator or artifact in parental CHO-K1 cells; hit rate 0.48% among 360,000; AID 602248; activation, % at 3 µM; Fluo-8 calcium fluorescence; scaled to maximal ATP response, vehicle zero; in the data active = activation above about 15%;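 also: untransfected CHO-K1 host cells lacking M1 receptor as counterscreen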
OX1R antag-2 = OX1R (human) antagonism; O43613; OX1R-expressing cells, FRET antagonist read-out; inhibition, % at 6.6 µM; hit rate 1.8% among 330,000; in the data active = inhibition mostly above about 38%, no sharp cut-off; inactive = mostly below about 40%;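 also: 0% = agonist challenge alone and 100% = reference antagonist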
CHO-K1 Ca PAM = M1 PAM counterscreen hit in parental CHO-K1 cells. ATP EC20, Fluo-8 calcium fluorescence; 0% at ATP EC20, 100% at ATP max. hit rate 0.02% among 360,000. AID 602247. activation, % at 3 µM;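 active = activation above the run cutoff, the mean activation of all test compounds plus 3 SD, cut at about 40% in these data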;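 also: peak over basal fluorescence ratio in a 140 s read after ATP addition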
CHO-K1 Ca antag = nonselective inhibitor or artifact in parental CHO-K1 cells. hit rate 0.6% among 360,000. AID 602250. inhibition, % at 3 µM. ATP-induced calcium, Fluo-8 fluorescence;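 active = inhibition above a per-plate cutoff, the plate's mean sample inhibition plus 3 SD, cut at about 24% in these data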;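 also: 0% = DMSO plus EC80 ATP and 100% = DMSO alone without ATP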
CHO parental Ca = counter-screen for OX1R antagonists: effect in parental CHO cells. parental CHO-K1, ATP-induced calcium, Fluo-8 fluorescence. inhibition, % at 5.6 µM. hit rate 0.63% among 330,000. AID 463079;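 active = inhibition above that plate's mean sample inhibition plus 3 SD, cut at about 26% in these data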;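 also: 0% = ATP-challenged DMSO wells and 100% = DMSO wells without ATP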
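Test system: parental CHO cells; detection: calcium-sensitive Fluo-8 fluorescence; evaluation: percent inhibition of calcium signal; also added: ATP as calcium-mobilizing challenge; repeats: one well per compound; control set: ATP-challenged DMSO wells low, unchallenged DMSO wells high; compound: single nominal dose of 5.6 µM per compound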
* marks the source's active call; other numbers are inactive results; x = no result shown. Hits are enriched below; roughly 2.9% of the tested compounds scored in any of these assays.

SMILES	OX1R antag-1	CHO-K1 Ca ag	OX1R antag-2	CHO-K1 Ca PAM	CHO-K1 Ca antag	CHO parental Ca
Cc1noc(C)c1CSc1nc2ccccc2nc1NS(=O)(=O)c1ccc(Cl)cc1	-9	1	61*	1	-1	-8
CCCSc1cc(NCCOC(=O)CCC)c([N+](=O)[O-])c2nonc12	-12	1	66*	17	-6	-9
Cc1ccc(C)c(OCc2cc(C(=O)N(C)Cc3nccs3)no2)c1	-11	4	11	-10	-16	-20
Cc1ccc(NS(=O)(=O)c2ccc(C(=O)NCc3ccncc3)cc2)cc1	-5	15*	6	6	5	-2
CC12CCC(C/C1=N/O)C2(C)CBr (centres undefined)	-2	1	7	2	-15	-9
COc1cc(CN2C[C@@H](CO)O[C@@H](n3cnc4c(Nc5ccccc5)ncnc43)C2)cc(OC)c1OC	x	5	x	-15	33*	x
COCC(C)n1c(SCC(=O)N2CCc3ccccc3C2)nc2ccccc2c1=O (centres undefined)	-25	1	70*	-9	8	-21
CCOc1ccc(S(=O)(=O)Nc2ccc(C(=O)N3CCC3)cc2)cc1	-24	1	14	-16	8	4
O=C(Nc1ccccc1)Nc1cc(Cl)cc(Cl)c1	65*	10	84*	4	24*	54*
Cc1ccc(-n2nnc3c(=O)n(CC(=O)NCc4ccccc4)cnc32)cc1	-4	0	14	13	0	42*
COc1cc(N)c(Cl)cc1C(=O)OCC(=O)N1c2ccccc2NC(=O)C1(C)C	-4	2	14	-3	-2	-10
O=C1CC(c2ccc(F)cc2)Cc2nc(N3CCN(c4ccccc4)CC3)ncc21 (centres undefined)	-4	1	6	-2	40*	-6
N#Cc1ccc(CN(Nc2ccccc2)c2ccccc2)cc1	x	-1	x	-12	29*	x
CCc1nc(SCc2cc(=O)[nH]c3ccccc23)c2c(C)c(C)sc2n1	x	1	x	8	-16	x
O=C(O)c1cc([N+](=O)[O-])c(NCc2cccnc2)c([N+](=O)[O-])c1	-14	1	76*	9	0	-10
COC(=O)c1ccc(N2CCOCC2)c(NC(=O)Nc2cccc(OC)c2)c1	-20	0	9	-8	14	1
C=CCNC(=O)O/N=C/c1csc([N+](=O)[O-])c1	-4	1	42*	21	-14	-12
Cc1ccc(C)c(N2CCN(C(=O)CCNS(=O)(=O)c3ccc4c(c3)oc(=O)n4C)CC2)c1	-8	17*	4	-14	-2	10
Cc1ccc(C(=O)OC(C)CN2C(C)CCCC2C)cc1 (centres undefined)	-24	1	-5	-3	-14	-6
Cc1ccc(S(=O)(=O)NCCc2ccncc2)cc1C	-11	18*	7	13	11	-12
Cc1nc2ccc(NS(=O)(=O)c3cccc([N+](=O)[O-])c3)cc2s1	29	8	20	2	0	30*
CC(=O)c1ccc(NC(=S)NC(C)CCc2ccccc2)cc1 (centres undefined)	12	15*	29	3	-1	-6
OC(CNCC(c1ccc(Cl)cc1Cl)c1c[nH]c2ccccc12)c1ccccc1 (centres undefined)	17	16*	3	15	2	33*
COc1cccc(CN(C)C(=O)c2cccc(S(=O)(=O)N3CCN(c4ccc(F)cc4)CC3)c2)c1OC	13	10	36	-22	11	35*
S=c1[nH]nc(-c2cc(-c3ccccc3)n[nH]2)n1/N=C/c1ccccc1	-1	0	12	-24	17	-15
SMILES	OX1R antag-1	CHO-K1 Ca ag	OX1R antag-2	CHO-K1 Ca PAM	CHO-K1 Ca antag	CHO parental Ca
COc1ccc(C(=O)NCCc2ccccc2F)cc1OC1CCN(C(C)=O)CC1	-7	3	14	-3	1	-11
Cc1ccc(NC(=O)Cn2c(=O)oc3ccccc32)c(C)c1	-8	0	0	9	5	-11
Cc1nc2ccccc2c(=O)n1C1CCCCCC1	-31	0	13	18	-13	-8
CSCCC(NC(=O)c1ccc([N+](=O)[O-])cc1Cl)C(=O)OCC(=O)N1CCN(C(C)=O)CC1 (centres undefined)	-3	1	55*	10	-4	1
C/C(=N\NC(=O)OC(C)(C)C)c1ccc(-n2ccnc2)cc1	-11	1	27	-5	-1	-8
COc1ccc(C)cc1NC(=O)c1nn(C)c(C(=O)Nc2cc(C)ccc2OC)c1[N+](=O)[O-]	-5	0	34*	13	0	-17
N=c1c(C(=O)NCC2CCCO2)cc2c(=O)n3ccccc3nc2n1Cc1ccccc1Cl (centres undefined)	-4	1	30	16	-5	-6
CC(C)(C)c1ccc(C(=O)NCC2CCCN2S(=O)(=O)c2ccccc2)cc1 (centres undefined)	-32	0	23	-20	2	-15
CC1CCN(c2c(NCC3CCC(C(=O)N4CCCCC4)CC3)c(=O)c2=O)CC1 (centres undefined)	-13	0	2	-7	28*	-4
CC(C)Oc1ccc(C(=O)NCCCNC(=O)c2ccccn2)cc1	-9	1	21	-1	1	-3
COc1ccc(S(=O)(=O)N2CCOC2CNC(=O)C(=O)NCCc2ccc(S(N)(=O)=O)cc2)cc1 (centres undefined)	-18	0	5	0	10	72*
CN1/C(=C/C=C(C#N)C#N)C(C)(C)c2ccccc21	-4	1	5	17	-17	-1
CC(=O)N1C(=O)N(C(C)=O)C2C1N(C)C(=O)N2C(C)=O (centres undefined)	-5	0	10	20	-9	-8
COc1ccccc1N1C(=NC(=O)COc2ccccc2)SC2CS(=O)(=O)CC21 (centres undefined)	-14	1	1	13	-9	-14
COc1cc(/C=N/Nc2nc(=O)[nH]nc2C)cc([N+](=O)[O-])c1O	1	1	14	14	-5	3
Cc1cccnc1CN1CCN(C(=O)c2cc(COc3ccc4ncccc4c3)on2)CC1	49*	15	53	4	18	60*
CCOC(=O)N1CCN(C(=O)CCS(=O)(=O)c2ccc(Br)s2)CC1	-8	0	5	-10	27*	-11
CN(C)CCOc1cc(Cl)cc(Cl)c1	4	0	9	10	1	-4
CN1CCN(c2ccc(Nc3ccnc4cc(Cl)ccc34)cc2)CC1	-15	1	32	34	-12	-7
CN(C(=O)Cn1cc([N+](=O)[O-])ccc1=O)C1CCCCC1	-13	0	4	-7	-5	-3
O=[N+]([O-])c1ccc(Cl)cc1NCC1CCCO1 (centres undefined)	-9	-1	13	-20	7	-16
COc1ccc(Cc2nnc(NC(=O)CSc3ccc(C)cc3)s2)cc1OC	-62	49*	11	42*	-22	-42
N#Cc1ccc(C(=O)CSc2n[nH]c(=O)n2Cc2ccco2)cc1	-12	2	15	5	-12	2
O=C(NNC(=O)c1ccccc1Cl)c1ccc2c(c1)OCCO2	-20	0	4	-8	-6	2

Source: PubChem BioAssay
